Test results reported in PMC11528686 (Insect biochemistry and molecular biology, 2022).

How the values were obtained:
PGRP1 [1] = molecular target: T1, PGRP1 (Manduca sexta, UniProt Q86RS6); test: SPR on a Biacore T200; assay type: binding; conditions: read-out: Kd (μM), values without parentheses
T1 sequence (Q86RS6 20-191): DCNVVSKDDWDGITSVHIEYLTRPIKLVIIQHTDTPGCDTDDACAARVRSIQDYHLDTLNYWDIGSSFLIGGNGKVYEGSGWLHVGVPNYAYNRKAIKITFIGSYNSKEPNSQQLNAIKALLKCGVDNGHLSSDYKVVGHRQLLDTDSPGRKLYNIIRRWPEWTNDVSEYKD
Outline: (§1)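 Association and dissociation were run on a Biacore T200 with amine-coupled protein. DAP- or Lys-muramyl pentapeptide, stored at −20 °C, was flowed in HBS-EP (10 mM HEPES, 150 mM NaCl, 3 mM EDTA, 0.005% polysorbate 20) at 30 μl/min and 25 °C. Multi-concentration curves were globally fitted to 1:1 and two-state models, and Kd came from the fit with lower χ2.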

PGRP3f = test: SPR on a Biacore T200; assay type: binding; conditions: read-out: Kd (μM), values without parentheses
Outline: as §1

PGRP3s [2] = test: SPR on a Biacore T200; assay type: binding; conditions: read-out: Kd (μM), values without parentheses
Outline: as §1

PGRP4 = test: SPR on a Biacore T200; assay type: binding; conditions: read-out: Kd (μM), values without parentheses
Outline: as §1

PGRP5 = test: SPR on a Biacore T200; assay type: binding; conditions: read-out: Kd (μM), values without parentheses
Outline: as §1

PGRP12e = test: SPR on a Biacore T200; assay type: binding; conditions: read-out: Kd (μM), values without parentheses
Outline: as §1

PGRP13f = test: SPR on a Biacore T200; assay type: binding; conditions: read-out: Kd (μM), values without parentheses
Outline: as §1

PGRP2 = molecular target: T2, PGRP2 (Manduca sexta, UniProt D1KRK9); test: SPR on a Biacore T100; assay type: binding; conditions: read-out: Kd (μM), values in parentheses
T2 sequence (D1KRK9 19-196): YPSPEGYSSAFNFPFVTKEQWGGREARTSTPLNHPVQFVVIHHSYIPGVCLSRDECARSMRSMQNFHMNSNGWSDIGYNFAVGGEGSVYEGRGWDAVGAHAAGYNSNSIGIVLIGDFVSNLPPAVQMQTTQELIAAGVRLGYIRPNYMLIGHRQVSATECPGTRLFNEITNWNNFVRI
Outline: (§2)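 On a Biacore T100, protein was amine-coupled and DAP- or Lys-muramyl pentapeptide, freshly prepared, was flowed in HBS-EP (10 mM HEPES, 150 mM NaCl, 3 mM EDTA, 0.005% polysorbate 20) at 30 μl/min and 25 °C. Curves at several analyte concentrations were globally fitted to 1:1 and two-state models, and the fit with lower χ2 gave Kd.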

PGRP3s [3] = test: SPR on a Biacore T100; assay type: binding; conditions: read-out: Kd (μM), values in parentheses
Outline: as §2

PGRP1 [4] = molecular target: T1, PGRP1; test: SPR on a Biacore T100; assay type: binding; conditions: read-out: Kd (μM), values in parentheses; cited from earlier work
[5] = system: proPO activation in cell-free hemolymph from naïve larvae; test: Elicitor-independent proPO activation in plasma from naïve larvae; assay type: biochemical, Manduca sexta; conditions: at 40 ng/μl protein, 60 min, room temperature, no bacterial elicitor
Outline: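 Naïve larval plasma (day 2, 5th instar; hemocytes removed by 5000 × g, 5 min; stored −80 °C, used within a month) was diluted ten-fold in 20 mM Tris-HCl pH 8.0, 1 mM CaCl2, 0.001% Tween-20. Plasma (5 μl) was mixed with 0–1000 ng protein (final 25 μl) and incubated 60 min. BSA served as negative control. PO was read with dopamine at A470 in kinetic mode; mean ± SD, n = 3.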

DAP-muramyl pentapeptide (meso-diaminopimelic acid-type peptidoglycan monomer) [DAP-MPP]
Kd (PGRP1 [1]): 2.01 µM
Kd (PGRP3f): 4.7 µM
Kd (PGRP3s [2]): 1.75 µM
Kd (PGRP4): 4.06 µM
Kd (PGRP5): 2.01 µM
Kd (PGRP12e): 2.64 µM
Kd (PGRP13f): 1.8 µM
Kd (PGRP2): 0.49 µM
Kd (PGRP3s [3]): 0.42 µM
Kd (PGRP1 [4]): 0.57 µM

Lys-muramyl pentapeptide (Lys-type peptidoglycan monomer) [Lys-MPP]
Kd (PGRP1 [1]): 38 µM
Kd (PGRP3f): 29.2 µM
Kd (PGRP3s [2]): 23.8 µM
Kd (PGRP4): 79.8 µM
Kd (PGRP5): 37.8 µM
Kd (PGRP13f): 8.77 µM
Kd (PGRP2): > 100 µM
Kd (PGRP3s [3]): 64 µM
Kd (PGRP1 [4]): 45.6 µM

bovine serum albumin [BSA]
PO activity [5]: 0.1 U
